In experiment [1] the test system is SH-SY5Y. In words: Induction of neurite outgrowth in human SH-SY5Y cells at 2 to 5 uM after 48 hrs by crystal violet staining. In kind it is functional, cell-based.
For experiment [2], the system named is U-937. The experiment is described as follows: Cytotoxicity against human U937 cells after 3 days by trypan blue exclusion assay. It counts as functional, cell-based. To be noted: u-937. Put shortly: (§1)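 U937 and P19 cells treated with compound. Cell death scored by trypan blue exclusion, with cells scraped, suspended in 0.25% w/v trypan blue in PBS and counted in a Malassez cell. IC50 is the concentration giving 50% cytotoxicity.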

The subject of experiment [3] is P19. In words: Induction of dendrite out growth in IL-4/GMCSF-stimulated mouse P19 cells assessed as dendrite length at 100 nM after 48 hrs by light microscopy. In kind it is functional.
Experiment [4] concerns P19. In words: Induction of neurite outgrowth in mouse P19 cells at 2 to 5 uM after 48 hrs by crystal violet staining. It counts as functional, cell-based.
Experiment [5] has as its system N2a. In words: Induction of neurite outgrowth in mouse Neuro2a cells at 2 to 5 uM after 48 hrs by crystal violet staining. In kind it is functional, cell-based.
The test system of experiment [6] is U-87MG ATCC. The experiment is described as follows: Induction of neurite outgrowth in human U87 cells at 2 to 5 uM after 48 hrs by crystal violet staining. In kind it is functional, cell-based.
The test system of experiment [7] is P19. The experiment is described as follows: Cytotoxicity against mouse P19 cells after 3 days by trypan blue exclusion assay. In kind it is functional, cell-based. The settings on record: p19. Put shortly:
as §1

Experiment [8] deals with U-937. The experiment is described as follows: Induction of dendrite out growth in IL-4/GMCSF-stimulated human U937 cells assessed as dendrite length at 100 nM after 48 hrs by light microscopy. It counts as functional. The method, boiled down: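 U937 cells at 1.1 × 10⁶ cells/mL were primed with 10 ng/mL PMA for 48 h in RPMI with 10% heat-inactivated serum. Adherent cells were then given 100 ng/mL IL-4 plus 100 ng/mL GM-CSF or 100 nM compound for 48 h. Dendrite length scored by light microscopy, from none to over 100 μm with a contact network.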

In experiment [9] the test system is SK-N-SH. The experiment is described as follows: Induction of neurite outgrowth in human SK-N-SH cells at 2 to 5 uM after 48 hrs by crystal violet staining. In kind it is functional, cell-based.
For experiment [10], the system named is P19. The experiment is described as follows: Induction of mouse P19 cell differentiation into neuron assessed as stimulation of beta-3 tubulin expression at 10 nM after 48 hrs by immunocytochemistry. In kind it is functional, cell-based. The method, boiled down: (§2)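 P19 cells seeded at 10 000/well and treated with vehicle or 10 nM compound. Cells fixed in 4% paraformaldehyde, permeabilized with 1% BSA/0.05% saponin and blocked in 3% BSA. Stained with anti-MAP2A (1/100) or anti-β3-tubulin (1/200) for 1 h at room temperature, then TRITC secondary, and viewed by fluorescence microscopy.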

Experiment [11] concerns SH-SY5Y. In words: Induction of neurite outgrowth in human SH-SY5Y cells at 100 nM after 48 hrs by crystal violet staining. In kind it is functional, cell-based. The method, boiled down:
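Cells exposed to 100 nM compound for 48 h on poly-D-lysine-coated inserts with a 3 μm pore membrane. Neurites crossing the membrane were methanol-fixed and stained, cell bodies were removed, and the dye was extracted and read at 562 nm.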

In the next experiment the test system is KG-1. The experiment is described as follows: Cytotoxicity against human KG1 cells up to 20 uM after 72 hrs by trypan blue exclusion assay. In kind it is functional, cell-based. Put shortly: (§3)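 Tumor lines grown at 37 °C in 5% CO₂, in RPMI 1640 or DMEM with FBS. Cells exposed to compound from 10 nM to 20 μM for 72 h. Cytotoxicity counted by trypan blue exclusion: cells scraped, suspended in 0.25% w/v trypan blue in PBS and counted in a Malassez cell under light microscopy. IC50 is the concentration giving 50% cytotoxicity.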

Another experiment is filed under the species Mus musculus. In words: Neuroprotective activity in mouse motoneuron assessed as cell proliferation at 10 nM treated for 3 days measured on day 2 to 6 post-treatment by cell counting method. It counts as functional. To be noted: in the assay text read “cell survival” for “cell proliferation”. Put shortly: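 Purified mouse motoneurons; solvent vehicle, 100 ng/mL BDNF or 10 nM test agent added immediately after seeding; cells counted at days 2, 3, 4 and 6; surviving motoneurons expressed as percentage.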

Experiment [12] deals with N2a. In words: Induction of neurite outgrowth in mouse Neuro2a cells at 100 nM after 48 hrs by crystal violet staining. It counts as functional, cell-based.
A further experiment relates to HCT-8. In words: Cytotoxicity against human HCT8 cells up to 20 uM after 72 hrs by trypan blue exclusion assay. In kind it is functional, cell-based. Put shortly: as §3
Experiment [13] relates to U-937. The experiment is described as follows: Cytotoxicity against human U937 cells up to 20 uM after 72 hrs by trypan blue exclusion assay. It counts as functional, cell-based. The method, boiled down:
as §3

In another experiment the test system is SK-MEL-28. In words: Cytotoxicity against human SK-MEL-28 cells up to 20 uM after 72 hrs by trypan blue exclusion assay. It counts as functional, cell-based. Put shortly:
as §3

Another experiment deals with A549. In words: Cytotoxicity against human A549 cells up to 20 uM after 72 hrs by trypan blue exclusion assay. In kind it is functional, cell-based. The method, boiled down: as §3
Experiment [14] deals with P19. The experiment is described as follows: Induction of neuritogenesis in mouse P19 cells assessed as dendrite expansion at 10 nM after 48 hrs by light microscopy. In kind it is functional, cell-based. Put shortly: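 P19 embryonal carcinoma cells exposed to 10 nM or solvent vehicle for 48 h; dendrite expansion and cell-contact network assessed by light microscopy.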

The subject of experiment [15] is SH-SY5Y. The experiment is described as follows: Cytotoxicity against human SH-SY5Y cells up to 20 uM after 72 hrs by trypan blue exclusion assay. In kind it is functional, cell-based. The method, boiled down:
as §3

The test system of the next experiment is B16-F10. In words: Cytotoxicity against mouse B16F10 cells up to 20 uM after 72 hrs by trypan blue exclusion assay. It counts as functional, cell-based. Put shortly: as §3
The subject of the next experiment is NB-4. The experiment is described as follows: Cytotoxicity against human NB4 cells up to 20 uM after 72 hrs by trypan blue exclusion assay. In kind it is functional, cell-based. The method, boiled down: as §3
Experiment [16] has as its system N2a. In words: Cytotoxicity against mouse Neuro2a cells up to 20 uM after 72 hrs by trypan blue exclusion assay. In kind it is functional, cell-based. Put shortly: as §3
A further experiment deals with TS/A. The experiment is described as follows: Cytotoxicity against mouse TSA cells up to 20 uM after 72 hrs by trypan blue exclusion assay. It counts as functional, cell-based. The method, boiled down:
as §3

Experiment [17] deals with SK-N-SH. In words: Cytotoxicity against human SK-N-SH cells up to 20 uM after 72 hrs by trypan blue exclusion assay. It counts as functional, cell-based. Put shortly: as §3
For experiment [18], the system named is P19. In words: Induction of mouse P19 cell differentiation into neuron assessed as stimulation of NMDAR1 expression at 10 nM after 48 hrs by Western blotting. In kind it is functional, cell-based. The method, boiled down: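 P19 cells treated with 10 nM compound for 48 h and lysed in Tris pH 7.4 RIPA-type buffer. Proteins run on 7.5% SDS-PAGE and blotted to PVDF. Probed overnight at 4 °C with anti-NMDAR1 (1:1000), with GAPDH as loading control, and detected by enhanced chemiluminescence.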
A general note: Immunoblotting shows a protein as a band on a membrane.

A further experiment concerns MCF7. In words: Cytotoxicity against human MCF7 cells up to 20 uM after 72 hrs by trypan blue exclusion assay. In kind it is functional, cell-based. Put shortly:
as §3

Experiment [19] relates to P19. In words: Cytotoxicity against mouse P19 cells up to 20 uM after 72 hrs by trypan blue exclusion assay. In kind it is functional, cell-based. The method, boiled down: as §3
Experiment [20] deals with P19. In words: Induction of neurite outgrowth in mouse P19 cells at 100 nM after 48 hrs by crystal violet staining. It counts as functional, cell-based.
Experiment [21] deals with P19. The experiment is described as follows: Induction of mouse P19 cell differentiation into neuron assessed as stimulation of MAP2A expression at 10 nM after 48 hrs by immunocytochemistry. It counts as functional, cell-based. Put shortly: as §2
Experiment [22] relates to U-87MG ATCC. The experiment is described as follows: Induction of neurite outgrowth in human U87 cells at 100 nM after 48 hrs by crystal violet staining. In kind it is functional, cell-based.
The test system of experiment [23] is U-937. In words: Cytotoxicity against human U937 cells up to 20 uM after 3 days by trypan blue exclusion assay. In kind it is functional, cell-based. The method, boiled down: as §1
Experiment [24] has as its system U-87MG ATCC. In words: Cytotoxicity against human U87 cells up to 20 uM after 72 hrs by trypan blue exclusion assay. It counts as functional, cell-based. Put shortly:
as §3

Experiment [25] has as its system P19. The experiment is described as follows: Cytotoxicity against mouse P19 cells up to 20 uM after 3 days by trypan blue exclusion assay. In kind it is functional, cell-based. Put shortly:
as §1

For experiment [26], the system named is SK-N-SH. The experiment is described as follows: Induction of neurite outgrowth in human SK-N-SH cells at 100 nM after 48 hrs by crystal violet staining. It counts as functional, cell-based.
The next experiment has as its system SW-620. In words: Cytotoxicity against human SW620 cells up to 20 uM after 72 hrs by trypan blue exclusion assay. In kind it is functional, cell-based. Put shortly:
as §3

This passage reports Activity and IC50 results from ChEMBL document CHEMBL1156107, “Synthesis of new alkylaminooxysterols with potent cell differentiating activities: identification of leads for the treatment of cancer and neurodegenerative diseases” (J Med Chem, 2009).

Calls of active or inactive are those of the source. The rule behind the calls is not given here.

Take `CC1=C(/C=C/C(C)=C/C=C/C(C)=C/C(=O)O)C(C)(C)CCC1` [TRETINOIN]: the outcome in the experiment on SH-SY5Y [1], with P19 [4], in the experiment on N2a [5], with U-87MG ATCC [6] and with SK-N-SH [9] was Active. The IC50 entry in the experiment on U-937 [2] and with P19 [7] was “Not Active” each time. In addition, the outcome with P19 [3] and in the experiment with U-937 [8] was inactive.
`CC(C)CCC[C@@H](C)[C@H]1CC[C@H]2C3=C[C@@H](NCCCNCCCCN)[C@@]4(O)C[C@@H](O)CC[C@]4(C)[C@H]3CC[C@]12C` [DENDROGENIN B]: the result in the experiment on P19 [10], with SH-SY5Y [11], in the experiment listed under Mus musculus, with N2a [12], in the experiment with P19 [14] and in the experiment on P19 [18] was Active. Also, the result with P19 [20], with P19 [21], in the experiment on U-87MG ATCC [22] and in the experiment on SK-N-SH [26] was Active. For the same molecule, the IC50 entry in the experiment with U-937 [2] and with P19 [7] was “Not Active” each time. In addition, the outcome in the experiment with KG-1, in the experiment with HCT-8, with U-937 [13], in the experiment with SK-MEL-28, with A549 and with SH-SY5Y [15] was inactive. Besides, the result with B16-F10, with NB-4, with N2a [16], with TS/A, in the experiment with SK-N-SH [17] and with MCF7 was inactive. In addition, the outcome in the experiment with P19 [19], in the experiment with U-937 [23], in the experiment with U-87MG ATCC [24], in the experiment with P19 [25] and with SW-620 was inactive. The figures for the Activity in the experiment on P19 [3] and with U-937 [8] were over 100 um and under 5 um, respectively.
